From ChEMBL document CHEMBL1126036, “Quinolone antibacterial agents. Synthesis and structure-activity relationships of a series of amino acid prodrugs of racemic and chiral 7-(3-amino-1-pyrrolidinyl)quinolones. Highly soluble quinolone prodrugs with in vivo pseudomonas activity” (J Med Chem, 1992)
Converted amounts (≈) assume the structure as drawn.

Key:
[1] = system: Escherichia coli; test: In vitro antibacterial activity against gram negative Escherichia coli Vogel.; format: functional
[2] = system: Enterococcus faecalis; test: In vitro antibacterial activity against gram positive Enterococcus faecalis MGH-2.; format: functional
[3] = biological target: DNA gyrase (Escherichia coli) (UniProt P0AES6+P0AES4); test: In vitro concentration inhibiting DNA gyrase induced cleavage in Escherichia coli H560.; format: functional
In short: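 DNA gyrase test run as described in earlier work. The value is the drug concentration (µg/mL) needed to cause DNA cleavage.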

[4] = system: Enterobacter cloacae; test: In vitro antibacterial activity against gram negative Enterobacter cloacae MA 2646.; format: functional
[5] = system: Klebsiella pneumoniae; test: In vitro antibacterial activity against gram negative Klebsiella pneumoniae. MGH-2; format: functional
[6] = system: Escherichia coli; test: In vivo potency against acute systemic infection in mouse caused by Escherichia coli Vogel on oral administration by gavage.; format: functional; conditions: read-out: PD50
In short: (§1)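 Acute systemic mouse infection. A single oral dose was given by gavage at the time of challenge. Potency is reported as the median protective dose (PD50, mg/kg), determined by earlier published methods.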

[7] = system: Streptococcus pneumoniae; test: In vivo potency against acute systemic infection in mouse caused by Streptococcus pneumoniae SV-1 on oral administration by gavage.; format: functional; conditions: read-out: PD50; in short: as §1
[8] = system: Streptococcus pneumoniae; test: In vivo potency against acute systemic infection in mouse caused by Streptococcus pneumoniae SV-1 on subcutaneous injection.; format: functional; conditions: sc, read-out: PD50
In short: (§2)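 Acute systemic mouse infection. A single subcutaneous dose was injected at the time of challenge. Potency is reported as the median protective dose (PD50, mg/kg), determined by earlier published methods.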

[9] = system: Escherichia coli; test: In vivo potency against acute systemic infection in mouse caused by Escherichia coli vogel on subcutaneous injection.; format: functional; conditions: sc, read-out: PD50; in short: as §2
[10] = system: Mus musculus; test: In vivo potency against acute systemic infection in mouse caused by Pseudomonas aeruginosa UI-18 on oral administration by gavage.; format: functional; conditions: read-out: PD50; in short: as §1
[11] = system: Mus musculus; test: In vivo potency against acute systemic infection in mouse caused by Pseudomonas aeruginosa. UI-18. on subcutaneous injection.; format: functional; conditions: sc, read-out: PD50; in short: as §2
[12] = system: Mus musculus; test: In vivo potency against acute systemic infection in mouse caused by Streptococcus pyogenes C-203 on oral administration by gavage; format: functional; conditions: read-out: PD50; in short: as §1
[13] = system: Mus musculus; test: In vivo potency against acute systemic infection in mouse caused by Streptococcus pyogenes C-203 on subcutaneous injection; format: functional; conditions: sc, read-out: PD50; in short: as §2
[14] = system: Pseudomonas aeruginosa; test: In vitro antibacterial activity against gram negative Pseudomonas aeruginosa UI-18.; format: functional
[15] = system: Providencia rettgeri; test: In vitro antibacterial activity against gram negative Providencia rettgeri M-1771.; format: functional
[16] = system: Staphylococcus aureus; test: In vitro antibacterial activity against gram positive Staphylococcus aureus H-228.; format: functional
[17] = system: Streptococcus pyogenes; test: In vitro antibacterial activity against gram positive Streptococcus pyogenes C-203.; format: functional
[18] = system: Staphylococcus aureus; test: In vitro antibacterial activity against gram positive Staphylococcus aureus UC76.; format: functional
[19] = system: Streptococcus pneumoniae; test: In vitro antibacterial activity against gram positive Streptococcus pneumoniae SV-1.; format: functional
[20] = system: Klebsiella pneumoniae; test: In vitro antibacterial activity against gram negative Klebsiella pneumoniae MGH-2.; format: functional
[21] = Solubility (in 0.1 N HCl); format: physicochemical; conditions: read-out: S
In short: (§3)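 Solubility was measured either from HPLC peak areas at equilibrium or by a conventional weight-per-volume method. All solutions were held for 24 h before measurement.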

[22] = Solubility (at pH 4); format: physicochemical; conditions: buffer, read-out: S; in short: as §3
[23] = Solubility (at pH 7.4); format: physicochemical; conditions: buffer, read-out: S; in short: as §3
[24] = Aqueous solubility; format: physicochemical; conditions: water (aqueous); read-out: S; in short: as §3

`N[C@H]1CCN(c2nc3c(cc2F)c(=O)c(C(=O)O)cn3C2CC2)C1` showed an MIC [1] of 0.006 µg/mL (≈ 0.0181 µM), an MIC [2] of 0.1 µg/mL (≈ 0.301 µM) and a Cleavage [3] of 0.25 µg/mL. It also gave an MIC [4] of 0.013 µg/mL (≈ 0.0391 µM), an MIC [5] of 0.013 µg/mL (≈ 0.0391 µM) and an ED50 [6] of 0.8 mg/kg. The ED50 [7] was 19 mg/kg, the ED50 [8] was 14 mg/kg and the ED50 [9] was 0.4 mg/kg. For the same compound, the ED50 [10] was 4 mg/kg, the ED50 [11] was 2 mg/kg and the ED50 [12] was 19 mg/kg. It also gave an ED50 [13] of 9 mg/kg, an MIC [14] of 0.1 µg/mL (≈ 0.301 µM) and an MIC [15] of 0.025 µg/mL (≈ 0.0752 µM). For the same compound, the MIC [16] was 0.05 µg/mL (≈ 0.15 µM), the MIC [17] was 0.05 µg/mL (≈ 0.15 µM) and the MIC [18] was 0.013 µg/mL (≈ 0.0391 µM). The MIC [19] was 0.05 µg/mL (≈ 0.15 µM).
`Cl.NC1CCN(c2cc3c(cc2F)c(=O)c(C(=O)O)cn3C2CC2)C1.O` (stereo not drawn) showed an MIC [1] of 0.025 µg/mL, an MIC [2] of 0.1 µg/mL and a Cleavage [3] of 0.1 µg/mL. For the same compound, the MIC [4] was 0.025 µg/mL, the MIC [20] was 0.05 µg/mL and the ED50 [6] was 3 mg/kg. For the same compound, the ED50 [7] was 43 mg/kg, the ED50 [8] was 4 mg/kg and the ED50 [9] was 0.5 mg/kg. The ED50 [10] was 49 mg/kg, the ED50 [11] was 5 mg/kg and the ED50 [12] was 97 mg/kg. It also gave an ED50 [13] of 11 mg/kg, an MIC [14] of 0.1 µg/mL and an MIC [15] of 0.1 µg/mL. It also gave an MIC [16] of 0.2 µg/mL, an MIC [17] of 0.1 µg/mL and an MIC [18] of 0.025 µg/mL. The MIC [19] was 0.1 µg/mL.
With `N[C@@H]1CCN(c2nc3c(cc2F)c(=O)c(C(=O)O)cn3C2CC2)C1` the MIC [1] was 0.013 µg/mL (≈ 0.0391 µM), the MIC [2] was 0.2 µg/mL (≈ 0.602 µM) and the Cleavage [3] was 0.5 µg/mL. For the same compound, the MIC [4] was 0.025 µg/mL (≈ 0.0752 µM), the MIC [5] was 0.025 µg/mL (≈ 0.0752 µM) and the ED50 [6] was 0.5 mg/kg. The ED50 [7] was 45 mg/kg, the ED50 [8] was 34 mg/kg and the ED50 [9] was 0.4 mg/kg. For the same compound, the MIC [14] was 0.4 µg/mL (≈ 1.2 µM), the MIC [15] was 0.05 µg/mL (≈ 0.15 µM) and the MIC [16] was 0.2 µg/mL (≈ 0.602 µM). For the same compound, the MIC [17] was 0.2 µg/mL (≈ 0.602 µM), the MIC [18] was 0.05 µg/mL (≈ 0.15 µM) and the MIC [19] was 0.1 µg/mL (≈ 0.301 µM).
In the case of `C[C@H](N)C(=O)NC1CCN(c2c(F)cc3c(=O)c(C(=O)O)cn(C4CC4)c3c2F)C1.Cl.O` (stereo partly drawn), the solubility [21] is reported as 7200 µg/mL, the solubility [22] is reported as 25 mg/mL and the solubility [23] is reported as 90 µg/mL. The MIC [1] was 0.2 µg/mL, the MIC [2] was 0.4 µg/mL and the Cleavage [3] was 1 µg/mL. The MIC [4] was 0.2 µg/mL, the MIC [20] was 0.2 µg/mL and the ED50 [6] was 2 mg/kg. It also gave an ED50 [7] of 13 mg/kg, an ED50 [8] of 9 mg/kg and an ED50 [9] of 0.3 mg/kg. The ED50 [10] was 13 mg/kg, the ED50 [11] was 2 mg/kg and the ED50 [12] was 12 mg/kg. For the same compound, the ED50 [13] was 4 mg/kg, the MIC [14] was 0.4 µg/mL and the MIC [15] was 0.2 µg/mL. For the same compound, the MIC [16] was 0.2 µg/mL, the MIC [17] was 0.1 µg/mL and the MIC [18] was 0.05 µg/mL. The MIC [19] was 0.1 µg/mL and the solubility [24] was 31 mg/mL.
With `Cl.NC1CCN(c2c(F)cc3c(=O)c(C(=O)O)cn(C4CC4)c3c2F)C1` (stereo not drawn) the solubility [21] was 3000 µg/mL, the solubility [22] was 2.4 mg/mL and the solubility [23] was 80 µg/mL. The MIC [1] was 0.013 µg/mL, the MIC [2] was 0.05 µg/mL and the Cleavage [3] was 0.1 µg/mL. For the same compound, the MIC [4] was 0.025 µg/mL, the MIC [20] was 0.025 µg/mL and the ED50 [6] was 1 mg/kg. It also gave an ED50 [7] of 15 mg/kg, an ED50 [8] of 6 mg/kg and an ED50 [9] of 0.2 mg/kg. It also gave an ED50 [10] of 7 mg/kg, an ED50 [11] of 3 mg/kg and an ED50 [12] of 7 mg/kg. The ED50 [13] was 2 mg/kg, the MIC [14] was 0.05 µg/mL and the MIC [15] was 0.05 µg/mL. For the same compound, the MIC [16] was 0.025 µg/mL, the MIC [17] was 0.05 µg/mL and the MIC [18] was 0.006 µg/mL. It also gave an MIC [19] of 0.05 µg/mL and a solubility [24] of 15 mg/mL.
For `C[C@H](N)C(=O)N[C@@H]1CCN(c2nc3c(cc2F)c(=O)c(C(=O)O)cn3C2CC2)C1.Cl.O`, the solubility [21] was > 200000 µg/mL, the solubility [22] was > 200 mg/mL and the solubility [23] was 70 µg/mL. For the same compound, the MIC [1] was 1.6 µg/mL, the MIC [2] was 3.1 µg/mL and the Cleavage [3] was 1 µg/mL. It also gave an MIC [4] of 0.8 µg/mL, an MIC [20] of 3.1 µg/mL and an ED50 [6] of 2 mg/kg. For the same compound, the ED50 [7] was 40 mg/kg, the ED50 [8] was 28 mg/kg and the ED50 [9] was 0.5 mg/kg. For the same compound, the ED50 [12] was 49 mg/kg, the ED50 [13] was 32 mg/kg and the MIC [14] was 6.3 µg/mL. It also gave an MIC [15] of 3.1 µg/mL, an MIC [16] of 3.1 µg/mL and an MIC [17] of 0.8 µg/mL. The MIC [18] was 0.8 µg/mL, the MIC [19] was 1.6 µg/mL and the solubility [24] was > 200 mg/mL.
In the case of `C[C@H](N)C(=O)N[C@H]1CCN(c2c(F)c(N)c3c(=O)c(C(=O)O)cn(C4CC4)c3c2F)C1.Cl.O`, the solubility [21] is reported as 2800 µg/mL, the solubility [22] is reported as 58 mg/mL and the solubility [23] is reported as 40 µg/mL. The MIC [1] was 0.05 µg/mL, the MIC [2] was 0.2 µg/mL and the Cleavage [3] was 2.5 µg/mL. It also gave an MIC [4] of 0.05 µg/mL, an MIC [20] of 0.2 µg/mL and an ED50 [6] of 5 mg/kg. The ED50 [7] was 17 mg/kg, the ED50 [8] was 13 mg/kg and the ED50 [9] was 2.5 mg/kg. The ED50 [10] was 9.6 mg/kg, the ED50 [11] was 4 mg/kg and the ED50 [12] was 6.3 mg/kg. For the same compound, the ED50 [13] was 23 mg/kg, the MIC [14] was 1.6 µg/mL and the MIC [15] was 0.4 µg/mL. For the same compound, the MIC [16] was 0.1 µg/mL, the MIC [17] was 0.05 µg/mL and the MIC [18] was 0.025 µg/mL. For the same compound, the MIC [19] was 0.05 µg/mL and the solubility [24] was 18 mg/mL.
